Activity calls are given as the source filed them. The calls are words filed in the database; no cut-off is given here.
Assays:
HepG2 [1] = assay: Induction of apoptosis in human HepG2 cells assessed as late apoptotic cells at 4 uM after 24 hrs by annexin V/propidium iodide staining based flow cytometric analysis (reference value: 3.22%); type: functional
HepG2 [2] = assay: Induction of mitochondrial morphological changes in human HepG2 cells assessed as dilation of mitochondria by measuring vacuoles at 3 uM measured up to 30 hrs […] by TEM analysis; type: functional, cell-based; conditions: time hrs <=30
Outline: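 HepG2 cells given 3 μM for 15 h or 30 h, then fixed in 2.5% glutaraldehyde at 4 °C overnight. Dehydrated through graded alcohols, embedded in resin and examined by transmission electron microscopy.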

HT-29 = assay: Induction of morphological changes in human HT29 cells assessed as accumulation of cytoplasmic vacuoles at 4 uM after 24 hrs by optical microscopic method; type: functional, cell-based
Outline: (§1)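 Cells grown at 37 °C, 5% CO2 in media with 10% FBS and penicillin/streptomycin, then treated with compound. Cytoplasmic vacuoles judged by optical microscopy. Time course at 4 μM, or 10 h exposure across increasing concentrations.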

[3] = Ratio of HN drug uptake to test compound drug uptake in human HepG2 cells mitochondria at 5 uM after 12 hrs by HPLC analysis; type: ADME; conditions: hepg2, 12 h
Outline: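 HepG2 cells treated with 5 μM compound or honokiol for 12 h. Mitochondria isolated with a kit by centrifugation at 600g then 11000g, 4 °C, 10 min each. Whole-cell and mitochondrial drug measured by HPLC on a C18 column, methanol-0.1% acetic acid (80:20), at 265 nm (derivative) and 210 nm (honokiol). Run thrice.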

HepG2 [4] = assay: Induction of morphological changes in human HepG2 cells assessed as accumulation of vacuoles at 3 uM after 24 hrs in presence of CQ by microscopic method; type: functional, cell-based
Outline: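 HepG2 cells given 3 μM compound for 24 h with chloroquine (10 μM) or 3-methyladenine (1 mM). Vacuolization and viability examined, viability by MTT.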

HepG2 [5] = assay: Induction of autophagy in human HepG2 cells assessed as effect on P62 protein expression at 3 uM after 24 hrs by Western blot analysis; type: functional, cell-based
Outline: (§2)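 HepG2 cells lysed in RIPA on ice for 20 min; protein measured by BCA. Lysates run on 10% SDS-PAGE and transferred to PVDF. Membranes blocked in 5% nonfat milk/TBST for 2 h, incubated with primary antibodies overnight at 4 °C, then HRP secondary antibody; bands detected by ECL.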

A2780 [6] = assay: Antiproliferative activity against human A2780 cells assessed as reduction in cell viability after 48 hrs by MTT assay; type: functional, cell-based; conditions: A2780, 48 h
Outline: (§3)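 Cell lines grown at 37 °C in 5% CO2: A2780, A549, HL7702 and PC3 in RPMI 1640; HT29 in McCoy's 5A; HepG2 and PANC-1 in DMEM; all media with 10% FBS and penicillin/streptomycin. Cells seeded and left overnight, then exposed to compound for 48 h. MTT (5 mg/mL solution) added for 4 h at 37 °C, formazan dissolved in DMSO, absorbance read at 570 nm. IC50 taken from viability; run in triplicate.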

[7] = Selectivity ratio of IC50 for antiproliferative activity against human L02 cells to IC50 for antiproliferative activity human HepG2 cells; type: toxicity, cell-based; conditions: L02 cells and HepG2 cells, read-out: Ratio IC50
Outline: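 MTT assay after 48 h drug exposure. Cells seeded overnight, MTT (5 mg/mL stock) added for 4 h at 37 °C, formazan dissolved in DMSO, absorbance read at 570 nm. IC50 taken from viability, repeated in triplicate, and the IC50 ratio calculated.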

HepG2 [8] = assay: Induction of apoptosis in human HepG2 cells assessed as late apoptotic cells at 1 uM after 24 hrs by annexin V/propidium iodide staining based flow cytometric analysis (reference value: 3.22%); type: functional
HepG2 [9] = assay: Induction of apoptosis in human HepG2 cells assessed as viable cells at 1 uM after 24 hrs by annexin V/propidium iodide staining based flow cytometric analysis (reference value: 95.3%); type: functional; conditions: read-out: Activity
HepG2 [10] = assay: Induction of mitochondrial dysfunction in human HepG2 cells assessed as dispersive puncta formation at 2 to 4 uM after 12 hrs by calcein-AM staining based fluorescence microscopic analysis; type: functional, cell-based; conditions: dose 2-4 µM
Outline: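 HepG2 cells in glass-bottom plates treated for 12 h. Co-loaded with 1.5 μM calcein-AM and 5 mM CoCl2 in DMEM at 37 °C for 20 min; CoCl2 quenches cytosolic calcein. Washed three times with PBS and imaged by fluorescence microscopy through a 525-nm bandpass filter.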

L02 = assay: Induction of morphological changes in human L02 cells assessed as accumulation of cytoplasmic vacuoles at 4 uM after 24 hrs by optical microscopic method; type: cell-based; conditions: l02, 24 h; outline: as §1
HepG2 [11] = assay: Induction of mitochondrial morphological changes in human HepG2 cells assessed as dilation of mitochondria at 3 uM measured after 12 hrs by MitoTracker red CMXRos by confocal microscopic method; type: functional, cell-based
Outline: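 HepG2 cells stained with MitoTracker Red CMXRos; fluorescence and phase-contrast images taken by laser confocal microscopy.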

HepG2 [12] = assay: Induction of cell death in human HepG2 cells at 3 uM after 24 hrs in presence of CQ by MTT assay; type: functional, cell-based
Outline: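 HepG2 cells given 3 μM for 24 h together with CQ (10 μM) or 3-MA (1 mM). Viability measured by MTT with absorbance read at 570 nm.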

HepG2 [13] = assay: Induction of apoptosis in human HepG2 cells assessed as decrease in pro-caspase 12 protein expression at 1 to 4 uM after 24 hrs by Western blot analysis; type: functional, cell-based; conditions: dose 1-4 µM; outline: as §2
HepG2 [14] = assay: Induction of apoptosis in human HepG2 cells assessed as increase in cleaved-caspase 9 protein expression at 1 to 4 uM after 24 hrs by Western blot analysis; type: functional, cell-based; conditions: dose 1-4 µM; outline: as §2
HepG2 [15] = assay: Induction of morphological changes in human HepG2 cells assessed as effect on number of vacuoles at 3 uM after 24 hrs in presence of z-VAD-fmk by microscopic analysis; type: functional, cell-based
Outline: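 HepG2 cells preincubated with or without z-VAD-fmk (20 μM, 2 h), then treated with 3 μM compound. Vacuole number and size judged from optical microscopy images.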

HepG2 [16] = assay: Induction of apoptosis in human HepG2 cells assessed as early apoptotic cells at 2 uM after 24 hrs by annexin V/propidium iodide staining based flow cytometric analysis (reference value: 1.29%); type: functional
HepG2 [17] = assay: Induction of mitochondrial dysfunction in human HepG2 cells assessed as […] at 1 to 4 uM after 24 hrs by JC-1 staining based flow cytometric analysis; type: functional, cell-based; conditions: dose 1-4 µM
HepG2 [18] = assay: Induction of apoptosis in human HepG2 cells assessed as late apoptotic cells at 2 uM after 24 hrs by annexin V/propidium iodide staining based flow cytometric analysis (reference value: 3.22%); type: functional
HepG2 [19] = assay: Induction of apoptosis in human HepG2 cells assessed as necrotic cells at 1 uM after 24 hrs by annexin V/propidium iodide staining based flow cytometric analysis (reference value: 0.11%); type: functional
A2780 [20] = assay: Induction of morphological changes in human A2780 cells assessed as accumulation of cytoplasmic vacuoles at 4 uM after 24 hrs by optical microscopic method; type: functional, cell-based
A549 = assay: Antiproliferative activity against human A549 cells assessed as reduction in cell viability after 48 hrs by MTT assay; type: functional, cell-based; conditions: A549, 48 h; outline: as §3

In the case of C=CCc1ccc(O)c(-c2ccc(OCCCCCc3c4[n+](cc5c(OC)c(OC)ccc35)CCc3cc5c(cc3-4)OCO5)c(CC=C)c2)c1.[I-], the Activity (HepG2 [1]) is reported as 17.6%, the Activity (HepG2 [2]) is reported as “Active” and the Activity (HT-29) is reported as “Active”. For the same molecule, the Ratio [3] was 3.7, the Activity (HepG2 [4]) was “Active” and the Activity (HepG2 [5]) was “inactive”. For the same molecule, the IC50 (A2780 [6]) was 2220 nM, the selectivity ratio [7] was 2.8 and the Activity (HepG2 [8]) was 3.21%. For the same molecule, the viability at 1 µM (HepG2 [9]) was 93.3%, the Activity (HepG2 [10]) was “Active” and the Activity (L02) was “Active”. For the same molecule, the Activity (HepG2 [11]) was “Active”, the Activity (HepG2 [12]) was “Active” and the Activity (HepG2 [13]) was “Active”. For the same molecule, the Activity (HepG2 [14]) was “Active”, the Activity (HepG2 [15]) was “inactive” and the Activity (HepG2 [16]) was 3.03%. The Activity (HepG2 [17]) was “Active”, the Activity (HepG2 [18]) was 3.51% and the Activity (HepG2 [19]) was 0.2%. The Activity (A2780 [20]) was “Active” and the IC50 (A549) was 3000 nM.
